System: HL-60
Assay: Cytotoxicity against human HL60 cells after 72 hrs by MTT assay
Format: functional, cell-based
Conditions: HL-60, 72 h
Outline: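 HL-60 leukemia cells kept in RPMI 1640 with 10% fetal bovine serum, L-glutamine, 100 units/mL penicillin and 100 μg/mL streptomycin. Cells at 3 × 10^4 cells/mL exposed continuously to compound for 72 h. Growth read by MTT reduction. IC50 (50% inhibition) calculated from each compound's dose–response curve.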

Row | Compound | IC50 [µM]
1 | CC(C)CCC(O)[C@@H](C)[C@@]1(O)[C@@H](O[C@@H]2OC[C@H](O)[C@H](O[C@@H]3OC[C@@H](O)[C@H](O)[C@H]3O)[C@H]2O)C[C@H]2[C@@H]3CC=C4C[C@@H](O)CC[C@]4(C)[C@H]3CC[C@@]21C (some centres not stated) | 8.3
2 | CC(C)CCC(=O)[C@@H](C)[C@@]1(O)[C@@H](O[C@@H]2OC[C@H](O)[C@H](O[C@@H]3OC[C@@H](O[C@@H]4O[C@H](CO)[C@@H](O)[C@H](O)[C@H]4O)[C@H](O)[C@H]3O)[C@H]2O)C[C@H]2[C@@H]3CC=C4C[C@@H](O)CC[C@]4(C)[C@H]3CC[C@@]21C | > 10
